Values after ≈ are worked out from the molar mass of the structure shown.
How the values were obtained:
[1] = system: Mycobacterium tuberculosis; experiment: Antimycobacterial activity against multi drug-resistant Mycobacterium tuberculosis TN800 assessed as bacterial growth inhibition incubated for 6 days by Alamar blue staining based assay; format: functional; conditions: TN800, 144 h, time 6 day
Outline: (§1)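 Strains passaged at 37 °C in 7H9 with OADC, 0.2% glycerol and 0.02% tyloxapol to OD600 0.5–0.7, then diluted to OD600 0.005. Final test range 5 to 0.009 μg/mL. Rifampicin control. Incubated 6 days at 37 °C with 5% CO2. Tween 80 and Alamar Blue then added for 24 h. Absorbance read at 570 nm, normalized to 600 nm.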

[2] = system: Mycobacterium tuberculosis; experiment: Antibacterial activity against Mycobacterium tuberculosis mc2 6206 harboring mLux plasmid infected in mouse J774.A1 cells assessed as inhibition of bacterial cell viability incubated for 72 hrs by multimode microplate reader analysis; format: functional, organism-based; conditions: mc2 6206, J774.A1, 72 h
Outline: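 Macrophages at (4–5) × 10^5 cells/mL in DMEM/10% FBS, seeded and left to adhere overnight. Infected at MOI 1:10 with mid-log bacteria for 4 h at 37 °C, 5% CO2. Medium supplemented with pantothenate and leucine, each 50 μg/mL. After PBS washes, compound added at 64 to 0.0004 μg/mL for 72 h. Luminescence read-out. IC50 by nonlinear regression. Triplicate; experiment repeated twice.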

[3] = system: Mycobacterium tuberculosis; experiment: Antimycobacterial activity against multi drug-resistant Mycobacterium tuberculosis 7791 assessed as bacterial growth inhibition incubated for 6 days by Alamar blue staining based assay; format: functional; conditions: Mycobacterium tuberculosis, 7791, 144 h; time 6 day; outline: as §1
[4] = system: Mycobacterium tuberculosis; experiment: Antimycobacterial activity against multi drug-resistant Mycobacterium tuberculosis 565 assessed as bacterial growth inhibition incubated for 6 days by Alamar blue staining based assay; format: functional; conditions: Mycobacterium tuberculosis, 565, 144 h; time 6 day; outline: as §1

SMILES | MIC [1] | IC50 [2] | MIC [3] | MIC [4]
C=CC(C)(C)n1cc(C(O)C2NC(=O)[C@H](C(C)C)NC(=O)[C@H](CC(C)C)N(C)C(=O)[C@H](C(C)C)NC(=O)C(C(OC)c3ccccc3)NC(=O)[C@H](C(C)C)NC(=O)C(CC(C)CO)N(C)C2=O)c2ccccc21 (stereo partly specified) | 0.08 µg/mL (≈ 0.0788 µM) | 0.71 µg/mL (≈ 0.699 µM) | 0.08 µg/mL (≈ 0.0788 µM) | 0.08 µg/mL (≈ 0.0788 µM)
CO[C@H]1/C=C/O[C@@]2(C)Oc3c(C)c(O)c4c(O)c(c(/C=N/N5CCN(C)CC5)c(O)c4c3C2=O)NC(=O)/C(C)=C\C=C\[C@H](C)[C@H](O)[C@@H](C)[C@@H](O)[C@@H](C)[C@H](OC(C)=O)[C@@H]1C [RIFAMPIN] | – | 0.08 µg/mL (≈ 0.0972 µM) | – | –
CO[C@@H](c1ccccc1)[C@H]1NC(=O)[C@H](C)NC(=O)[C@@H](CC(C)CO)N(C)C(=O)C(C(O)c2cn(C(C)(C)[C@@H]3CO3)c3ccccc23)NC(=O)[C@@H]([C@H](C)C=C(C)C)NC(=O)[C@@H](CC(C)C)N(C)C(=O)[C@@H](C(C)C)NC1=O (stereo partly specified) | – | 0.48 µg/mL (≈ 0.46 µM) | – | –
